UHRF1 binding: blocks human UHRF1 binding to methylated DNA; Q96T88; UHRF1 binding to methylated oligo, TR-FRET; inhibition, % at 4.4 µM; actives 0.75% (n = 370,000); AID 687016; in the data active = inhibition above about 21%;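 note: UHRF1 SRA domain binding a hemimethylated CpG hairpin DNA probe; 0% = median of test compound wells and 100% = reference inhibitor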
LEDGF integ inh: blocks HIV-1 LEDGF/p75-dependent DNA integration | TR-FRET IN-LEDGF/p75 DNA integration, Eu/Cy5 | inhibition, % at 3.7 µM | actives 0.64% (n = 370,000) | AID 743269;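 active = inhibition above the screen-wide mean plus 3 SD, cut at about 13% in these data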;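 note: signal is the Cy5 over europium emission ratio at 671 and 618 nm; 0% = plate median of compound wells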
TDP2 inh: TDP2 (human) inhibition, absorbance primary screen | actives 0.34% (n = 370,000) | O95551 | inhibition, % at 12.8 µM | recombinant TDP2, T5PNP hydrolysis, p-nitrophenol absorbance 415 nm;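 active = inhibition above the mean of all tested compounds plus 3 SD, set per campaign, cut at about 25% in these data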;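 note: 0% = DMSO with enzyme and 100% = buffer with substrate but no TDP2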
Target sequence (O95551 whole entry, looked up): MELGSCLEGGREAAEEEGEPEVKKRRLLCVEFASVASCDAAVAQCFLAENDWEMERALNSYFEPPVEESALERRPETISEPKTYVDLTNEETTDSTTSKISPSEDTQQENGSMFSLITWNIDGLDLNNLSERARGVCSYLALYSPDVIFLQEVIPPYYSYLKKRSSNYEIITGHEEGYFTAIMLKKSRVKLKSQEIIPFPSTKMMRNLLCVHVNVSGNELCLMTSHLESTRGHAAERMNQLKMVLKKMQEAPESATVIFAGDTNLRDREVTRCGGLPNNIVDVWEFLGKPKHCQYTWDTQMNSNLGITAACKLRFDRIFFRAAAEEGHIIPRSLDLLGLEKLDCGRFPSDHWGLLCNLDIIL
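System – recombinant human TDP2 · Quantity – TDP2 enzyme at 120 nM final · Doses – single concentration, 12.8 µM nominal, with 1% DMSO · Incubation – 2 h at 37 °C · Measured by – epi absorbance of p-nitrophenol freed from T5PNP by hydrolysis · Read-out – % inhibition relative to enzyme-containing and enzyme-free wells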
MBD2 DNA inh: blocks human MBD2 binding to methylated DNA. TR-FRET, MBD2 binding to methylated oligonucleotide. actives 0.31% (n = 370,000). AID 686964. inhibition, % at 4.4 µM. Q9UBB5; in the data active = inhibition above about 13%
IN multimer act: counter-screen for LEDGF/p75 integration inhibitors: HIV-1 integrase multimerization activators | shares compounds with LEDGF integ inh | TR-FRET HIV-1 integrase multimerization, biochemical | activation, % at 7.7 µM | actives 17% (n = 2,000) | AID 1053131; in the data active = activation above about 8.9%
TR-FRET interf: TR-FRET optical interference, LEDGF/p75 integration counter-screen; shares compounds with LEDGF integ inh; 2,000 tested, under 10 active; AID 1053135; inhibition, % at 7.7 µM; TR-FRET optical interference counterscreen, HIV-1 IN multimerization;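 active = inhibition above the mean over all tested compounds plus 3 SD, which no compound reached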;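 note: 0% = integrase with antibodies and DMSO and 100% = antibodies without integrase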
IN-LEDGF confirm: confirmation of HIV-1 LEDGF/p75-dependent integration inhibitors | inhibition, % at 3.7 µM | TR-FRET LEDGF/p75-dependent HIV-1 integration, biochemical | AID 1053136 | shares compounds with LEDGF integ inh | actives 36% (n = 2,000); in the data active = inhibition above about 14%
* = called active by the depositor; / = no result shown. Only some compounds are listed: those with a hit (about 1.6% of all), similar ones and a draw of the others.

SMILES | UHRF1 binding | LEDGF integ inh | TDP2 inh | MBD2 DNA inh | IN multimer act | TR-FRET interf | IN-LEDGF confirm
C=CCC1(CC)C(=O)NC(=S)NC1=O | -1 | 1 | 2 | -4 | / | / | /
Cc1cc(N2CCNC[C@H]2C)ccc1N1CC[C@@H](O)C1 | -3 | 0 | 3 | -6 | / | / | /
CCOC(=O)c1c(N)n(CCN2CCCCC2)c2nc3ccccc3nc12 | -5 | -2 | 5 | -3 | / | / | /
CC(c1ccccc1)n1cc(C(=O)NC2CCCC2)nn1 (stereo not given) | -3 | 0 | 6 | -7 | / | / | /
COc1cc(CCN)c(OC)cc1C | 0 | 2 | 9 | -2 | / | / | /
CC1CCCN(C(=O)CCl)C1 (stereo not given) | -1 | 71* | 7 | 0 | 0 | -1 | -4
O=C(O)c1cc(S(=O)(=O)N2CC3CC(C2)c2cccc(=O)n2C3)ccc1F (stereo not given) | 5 | 1 | 1 | -1 | / | / | /
O=C1c2ccccc2-c2cc3ccccc3cc21 | -10 | 4 | 1 | -4 | / | / | /
C=C(C)CC1(CC)C(=O)NC(=S)NC1=O | 4 | 20* | -5 | -1 | 1 | -3 | -5
COc1ccc(C[C@@H]2c3cc(O)c(OC)cc3CCN2C)cc1O | -2 | 0 | 14 | 0 | / | / | /
C=CCCC(NC(=O)OCc1ccccc1)P(=O)(Oc1ccccc1)Oc1ccccc1 (stereo not given) | 2 | -2 | 2 | 4 | / | / | /
C[C@@H]1CNCCN1c1ccc(N2CC[C@@H](O)C2)c(C#N)c1 | -6 | 5 | -8 | -8 | / | / | /
Cc1cc(/C=C2/C(=O)NC(=O)N(Cc3ccco3)C2=O)c(C)n1-c1ccccc1O | 9 | 26* | -11 | -6 | 1 | -3 | -3
Cc1cc(C)cc(N2C(=O)NC(=O)/C(=C\C=C\c3ccco3)C2=O)c1 | 15 | 35* | 7 | 0 | -1 | 3 | 29*
O=C(CF)N(O)c1ccc(C=Cc2ccccc2)cc1 | 2 | 24* | 1 | 4 | 0 | -1 | -5
COc1ccc(CCn2c(O)c(C=NCCN3CCCCC3)c(=O)[nH]c2=O)cc1OC | -2 | -4 | -11 | 1 | / | / | /
O=C(C[N+]12CCC(CC1)C(OC(=O)c1ccccc1)C2)c1ccc([N+](=O)[O-])cc1 (stereo not given) | 2 | -3 | 4 | 4 | / | / | /
CC(C)c1ccc(N2C(=O)NC(=O)/C(=C/C=C/c3ccco3)C2=O)cc1 | 2 | 24* | 3 | 0 | 3 | -12 | 27*
CCc1ccccc1N1C(=O)/C(=C/c2ccc(N3CCN(C)CC3)o2)C(=O)NC1=S | 6 | 17* | -1 | -3 | 2 | -8 | 14*
C=CCN1CC[C@]23c4c5ccc(O)c4OC2C(=O)CC[C@@]3(O)[C@H]1C5 (stereo not given in full) | -2 | 1 | 2 | -3 | / | / | /
CCOC(=O)C1=C(C(=O)OCC)C2(c3ccccc3)c3ccccc3C1(C)N2C (stereo not given) | -1 | 4 | -5 | 3 | / | / | /
COc1cccc(C(=O)NCCN2CCC3(CC2)C(=O)NCN3c2ccccc2)c1 | -1 | -2 | 1 | 1 | / | / | /
O=C(c1ccc(Cl)cc1)C1CCCN(Cc2ccc3c(c2)OCCO3)C1 (stereo not given) | -1 | 3 | 2 | -4 | / | / | /
Cc1cc(/C=C2\C(=O)NC(=O)N(c3ccccc3F)C2=O)c(C)n1-c1cc(C(=O)O)cc(C(=O)O)c1 | 52* | 40* | 2 | 9 | 14* | -72 | 39*
CC(C)n1c(=O)c(C=Nc2ccc(S(N)(=O)=O)cc2)c(O)n(Cc2ccco2)c1=O | 8 | 17* | -1 | 7 | 0 | 1 | 5
SMILES | UHRF1 binding | LEDGF integ inh | TDP2 inh | MBD2 DNA inh | IN multimer act | TR-FRET interf | IN-LEDGF confirm
Clc1cccc(N2Cc3cc(N4CCOCC4)ccc3-n3nncc3C2)c1 | -1 | 6 | 8 | -4 | / | / | /
CCN(CC)c1ccc(/C=C2\C(=O)NC(=O)N(Cc3ccco3)C2=O)cc1 | 66* | 71* | 2 | 8 | -1 | 3 | 54*
NN=C1C(Cl)=C(Cl)C(Cl)=C1Cl | 40* | 22* | -8 | 13 | -1 | 5 | 3
CCc1ccc(N2C(=O)NC(=O)/C(=C\C=C\c3ccco3)C2=O)cc1 | 10 | 35* | 5 | 1 | 0 | -1 | 40*
COc1ccc(-c2ccc3c(c2)CN(c2cccc(Cl)c2)Cc2cnnn2-3)cc1 | 25* | 73* | -9 | 11 | -1 | 5 | 14*
c1ccc(Cn2nnnc2C2CN=C(c3ccccc3)c3ccccc3N2)cc1 (stereo not given) | -3 | -1 | 5 | -3 | / | / | /
N#CCC[C@@H]1CC[C@]2(CCCN(Cc3ccncc3)C2)O1 | 1 | 0 | 8 | 3 | / | / | /
C=CCN1C(=O)NC(=O)/C(=C/c2cccn2C)C1=O | -4 | -2 | 10 | 1 | / | / | /
C=C1C(=O)OC2CCN3CC=C(COC(=O)C(C)(O)C4(CO4)C1C)C23 (stereo not given) | 41* | 37* | -12 | 9 | 0 | 1 | -3
CCCCC(=O)N/N=C/c1c(O)n(Cc2ccco2)c(=O)[nH]c1=O | 17 | 27* | 10 | -2 | 0 | -2 | 2
N#Cc1ccc(NC(=S)N2Cc3cc(Br)ccc3-n3nncc3C2)cc1 | 1 | -2 | -10 | -3 | / | / | /
O=c1[nH]c(=O)n(Cc2ccco2)c(O)c1C=NCc1ccco1 | 6 | 15* | 23 | 2 | -2 | 9 | 12
Cc1cc(N2CCNC[C@H]2C)ccc1N1CCN[C@H](C)C1 | 0 | 7 | -13 | 2 | / | / | /
Clc1ccccc1CNCCc1c[nH]c2ccccc12 | 1 | -2 | 2 | -4 | / | / | /
Cc1ccc(N2C(=O)NC(=O)/C(=C/C=C/c3ccco3)C2=O)cc1 | 10 | 35* | 7 | -3 | -1 | 5 | 24*
C=C1[C@H]2CC[C@H]3[C@]4(C)C[C@H](O[C@@H]5OC(CO)[C@@H](OSOOO)[C@H](OS(=O)(=O)O)[C@H]5OC(=O)CC(C)C)C[C@@H](C(=O)O)[C@H]4CC[C@]3(C2)[C@H]1O (stereo not given in full) | 3 | 14* | -15 | -7 | -2 | 11 | 15*
C=CCN1C(=O)NC(=O)/C(=C/c2ccoc2)C1=O | 28* | 14* | 3 | 3 | 2 | -9 | 42*

Compound activity: PubChem BioAssay, The Scripps Research Institute Molecular Screening Center
